Columns and labels:
Mus musculus [1] = assay: Anti-fighting potency against foot shock induced fighting behavior in mice expressed as % inhibition at 25 mg/kg peroral administration; assay type: functional; details: route oral
Mus musculus [2] = assay: Anti-morphine activity against morphine-induced Straub''s tail reaction in mice expressed as % inhibition at 25 mg/kg peroral administration; assay type: functional; details: route oral
Method in brief: (§1)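 Six mice per group received test compounds orally 1 h before morphine (20 mg/kg ip). Straub's tail reaction was scored as the index of morphine's CNS stimulant action.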

Mus musculus [3] = assay: Anti-morphine activity against the morphine-induced Straub's tail reaction in mice on peroral administration; assay type: functional; details: po
Method in brief: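 Mice, six per group, dosed orally with test compound 1 h before morphine (20 mg/kg ip); Straub's tail reaction scored as index of morphine CNS stimulation.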

Mus musculus [4] = assay: Cataleptogenic action in mice on peroral administration; assay type: functional; details: po
Method in brief: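 Six mice per group were dosed orally 1 h before testing. Forepaws were placed on a horizontal steel bar to force an abnormal posture. Holding the posture over 30 s counted as catalepsy. ED50 was the dose giving catalepsy in 50% of animals, with 95% confidence limits.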

Mus musculus [5] = assay: Antifighting potency against the foot shock induced fighting behavior in mice on peroral administration; assay type: functional; details: po
Mus musculus [6] = assay: Evaluated for muscle-relaxant action in mice on peroral administration; assay type: functional; details: po
Method in brief: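 Traction test: mice, eight per group, dosed orally; 1 h later forepaws placed on horizontal wire bar 30 cm high; failure to bring hind feet onto wire within 5 s counted as muscle relaxation.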

Mus musculus [7] = assay: Evaluated for hypothermic activity in mice at 30 mg/kg on peroral administration; assay type: functional; details: route oral
Method in brief: (§2)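 Six mice per group were dosed orally 1 h before testing. Rectal temperature was read with an electronic thermometer. Results are given as degrees of hypothermia (Δt °C) versus an untreated group.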

Rattus norvegicus [8] = assay: Evaluated for neuroleptic-like property using anti-methamphetamine test in rats on peroral administration; assay type: functional; details: po
Method in brief: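 Groups of six rats were dosed orally, then given methamphetamine 5 mg/kg ip 1 h later. Stereotypy was scored 0–4: sleep/eyes closed 0, motionless/eyes open 1, moving around cage 2, sniffing 3, continuous licking or gnawing 4. ED50 was the dose halving mean score versus controls, with 95% confidence limits.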

Mus musculus [9] = assay: Anti-morphine activity against the morphine-induced Straub''s tail reaction in mice expressed as % inhibition at 25 mg/kg peroral administration; assay type: functional; details: route oral; method in brief: as §1
Rattus norvegicus [10] = assay: Evaluated for neuroleptic-like property using open-field test in rats(increase in ambulation at 3 to 20 mg/kg) on peroral administration; value may range from 8.4 to 17.0; assay type: functional; details: dose mg/kg 3-20, route oral
[11] = Toxicity on peroral administration to mice; assay type: organism-based; details: mouse, in vivo, po
Method in brief: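 Oral dosing to mice, eight per group; LD50 calculated by Litchfield-Wilcoxon method.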

[12] = Ratio of the muscle relaxant action to antifighting effect; assay type: functional
Method in brief: (§3)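 Muscle relaxation was measured by traction test in mice (eight per group), 1 h after oral dosing. Forepaws were placed on a horizontal wire bar 30 cm high. Failure to bring the hind feet onto the wire within 5 s counted as relaxation. This action was set in ratio with the antifighting effect.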

Mus musculus [13] = assay: Evaluated for hypothermic activity in mice at 30 mg/kgo n peroral administration; assay type: functional; details: dose 30 mg/kg; route oral; method in brief: as §2
Rattus norvegicus [14] = assay: Evaluated for neuroleptic-like property using open-field test in rats(increase in ambulation at 3 to 20 mg/kg on peroral administration; value may range from 7.3 to 13.9; assay type: functional; details: dose mg/kg 3-20, route oral
[15] = Ratio of muscle relaxant action to antifighting effect; assay type: functional; method in brief: as §3

Compound	inhibition in vivo at 25 mg/kg (Mus musculus [1])	inhibition in vivo at 25 mg/kg (Mus musculus [2])	also measured
Fc1ccc(N2CCN(CCCOc3cc4c(cc3F)CCC4)CC2)cc1	100%	97%	
Oc1cc2c(cc1OCCCN1CCN(c3ccc(F)cc3)CC1)CCC2	25%	0%	
COc1ccccc1N1CCN(CCCOc2ccc3c(c2)CCC3)CC1	0%	19%	
COc1ccc(N2CCN(CCCOc3ccc4c(c3)CCC4)CC2)cc1	60%	37%	
CN1C(=O)CN=C(c2ccccc2)c2cc(Cl)ccc21 [DIAZEPAM]			ED50 (Mus musculus [3]): 1.2 mg/kg; ED50 (Mus musculus [4]): > 30 mg/kg; ED50 (Mus musculus [5]): 1.6 mg/kg; ED50 (Mus musculus [6]): 4.8 mg/kg; Delta t (Mus musculus [7]): -0.1; ED50 (Rattus norvegicus [8]): > 30 mg/kg
Cl.Cl.Cl.Clc1cc2c(cc1OCCCN1CCN(c3ccccc3)CC1)CCC2	58%	82%	ED50 (Mus musculus [3]): 22 mg/kg; ED50 (Mus musculus [5]): 21 mg/kg
O=[N+]([O-])c1ccccc1N1CCN(CCCOc2ccc3c(c2)CCC3)CC1	8%	43%	
Clc1cc(Cl)cc(N2CCN(CCCOc3ccc4c(c3)CCC4)CC2)c1	0%	0%	
COc1ccc(N2CCN(CCCCOc3ccc4c(c3)CCC4)CC2)cc1	17%	14%	
O=[N+]([O-])c1cc2c(cc1OCCCN1CCN(c3ccc(F)cc3)CC1)CCC2	58%	28%	
Clc1ccc(N2CCN(CCCOc3ccc4c(c3)CCC4)CC2)cc1	43%	58%	
c1ccc(N2CCN(CCCOc3cccc4c3CCC4)CC2)cc1	0%	33%	
Cl.Cl.c1ccc(N2CCN(CCCOc3ccc4c(c3)CCC4)CC2)cc1	85%		inhibition in vivo at 25 mg/kg (Mus musculus [9]): 89%; ED50 (Mus musculus [4]): > 100 mg/kg; Delta t (Mus musculus [7]): -2.3 °C; ED50 (Rattus norvegicus [10]): 11.7 mg/kg; ED50 (Rattus norvegicus [8]): > 100 mg/kg; LD50 [11]: > 1500 mg/kg; Ratio [12]: 2.18
Cl.Cl.O=[N+]([O-])c1ccccc1N1CCN(CCCCOc2ccc3c(c2)CCC3)CC1	42%	54%	ED50 (Mus musculus [3]): 23 mg/kg; ED50 (Mus musculus [5]): 25.8 mg/kg
Oc1cc2c(cc1OCCCN1CCN(c3cccc(Cl)c3)CC1)CCC2	0%	29%	
Fc1cc2c(cc1OCCCN1CCN(c3cccc(C(F)(F)F)c3)CC1)CCC2	0%	20%	
c1ccc(N2CCN(CCOc3ccc4c(c3)CCC4)CC2)cc1	0%	17%	
CNC1=Nc2ccc(Cl)cc2C(c2ccccc2)=[N+]([O-])C1 [CHLORDIAZEPOXIDE]			ED50 (Mus musculus [4]): > 30 mg/kg; ED50 (Mus musculus [6]): 8 mg/kg; Delta t (Mus musculus [7]): 0.2; ED50 (Rattus norvegicus [8]): > 30 mg/kg; LD50 [11]: 700 mg/kg
Fc1ccc(N2CCN(CCCCOc3ccc4c(c3)CCC4)CC2)cc1	70%	100%	
Clc1ccc(N2CCN(CCCCOc3ccc4c(c3)CCC4)CC2)cc1	31%	33%	
Cl.Cl.Fc1cc2c(cc1OCCCN1CCN(c3ccccc3)CC1)CCC2	100%	89%	ED50 (Mus musculus [4]): > 100 mg/kg; Delta t (Mus musculus [13]): -2.9 °C; ED50 (Rattus norvegicus [14]): 9.3 mg/kg; ED50 (Rattus norvegicus [8]): > 100 mg/kg; LD50 [11]: > 2000 mg/kg; Ratio [15]: 5
COc1cc2c(cc1OCCCN1CCN(c3cccc(Cl)c3)CC1)CCC2.Cl.Cl.Cl	67%	98%	ED50 (Mus musculus [3]): 11.3 mg/kg; ED50 (Mus musculus [5]): 15.9 mg/kg
Fc1ccc(N2CCN(CCCOc3ccc4c(c3)C(c3ccccc3)CC4)CC2)cc1 (stereo not given)	17%	32%	
O=[N+]([O-])c1ccc(N2CCN(CCCOc3ccc4c(c3)CCC4)CC2)cc1	0%	26%	
Fc1cc2c(cc1OCCCN1CCN(c3cccc(Cl)c3)CC1)CCC2	92%	92%	
Cl.Cl.Cl.Fc1ccc(N2CCN(CCCOc3cc4c(cc3Cl)CCC4)CC2)cc1	83%	100%	ED50 (Mus musculus [3]): 11.5 mg/kg; ED50 (Mus musculus [5]): 14.3 mg/kg
O=[N+]([O-])c1ccc(N2CCN(CCCCOc3ccc4c(c3)CCC4)CC2)cc1	0%	22%	

Compound	inhibition in vivo at 25 mg/kg (Mus musculus [1])	inhibition in vivo at 25 mg/kg (Mus musculus [2])	also measured
Clc1cc(Cl)cc(N2CCN(CCCCOc3ccc4c(c3)CCC4)CC2)c1	0%	0%	
Cl.Cl.Fc1ccc(N2CCN(CCCCOc3cc4c(cc3F)CCC4)CC2)cc1	83%	90%	ED50 (Mus musculus [3]): 10.2 mg/kg; ED50 (Mus musculus [5]): 14.4 mg/kg
Clc1cccc(N2CCN(CCCCOc3ccc4c(c3)CCC4)CC2)c1	37%	0%	
Clc1ccc(N2CCN(CCCOc3cc4c(cc3Cl)CCC4)CC2)cc1	33%	36%	
CCC1CCc2ccc(OCCCN3CCN(c4ccc(F)cc4)CC3)cc21 (stereo not given)	67%	44%	
Clc1cccc(N2CCN(CCCOc3ccc4c(c3)CCC4)CC2)c1	83%	83%	
CC(=O)c1ccc(N2CCN(CCCOc3ccc4c(c3)CCC4)CC2)cc1	13%	0%	
FC(F)(F)c1cccc(N2CCN(CCCCCOc3ccc4c(c3)CCC4)CC2)c1	33%	66%	
Clc1ccccc1N1CCN(CCCOc2ccc3c(c2)CCC3)CC1	40%	42%	
c1ccc(N2CCN(CCCCCOc3ccc4c(c3)CCC4)CC2)cc1	27%	25%	
Fc1ccc(N2CCN(CCCCCOc3ccc4c(c3)CCC4)CC2)cc1	58%	71%	
FC(F)(F)c1cccc(N2CCN(CCCOc3ccc4c(c3)CCC4)CC2)c1	0%	73%	
COc1ccccc1N1CCN(CCCCOc2ccc3c(c2)CCC3)CC1	33%	42%	
Fc1cc2c(cc1OCCCCN1CCN(c3ccccc3)CC1)CCC2	33%	79%	
Fc1cccc(N2CCN(CCCOc3ccc4c(c3)CCC4)CC2)c1	19%	42%	
c1ccc(N2CCN(CCCCOc3ccc4c(c3)CCC4)CC2)cc1	75%	50%	
COc1cc2c(cc1OCCCN1CCN(c3ccccc3)CC1)CCC2	50%	65%	
Cl.Cl.FC(F)(F)c1cccc(N2CCN(CCCCOc3ccc4c(c3)CCC4)CC2)c1	8%	100%	ED50 (Mus musculus [3]): 12.5 mg/kg
Fc1ccc(N2CCN(CCOc3ccc4c(c3)CCC4)CC2)cc1	40%	0%	
Fc1cccc(N2CCN(CCCCOc3ccc4c(c3)CCC4)CC2)c1	15%	17%	
O=[N+]([O-])c1cc2c(cc1OCCCN1CCN(c3ccccc3)CC1)CCC2	67%	24%	
c1ccc(C2CCc3ccc(OCCCN4CCN(c5ccccc5)CC4)cc32)cc1 (stereo not given)	0%	34%	
COc1cc2c(cc1OCCCN1CCN(c3ccc(F)cc3)CC1)CCC2	100%	100%	
Cl.Cl.Cl.Clc1ccccc1N1CCN(CCCCOc2ccc3c(c2)CCC3)CC1	85%	42%	ED50 (Mus musculus [3]): 30 mg/kg; ED50 (Mus musculus [5]): 14.5 mg/kg
Cc1cc2c(cc1OCCCN1CCN(c3ccc(F)cc3)CC1)CCC2	50%	31%	
Fc1ccc(N2CCN(CCCOc3cccc4c3CCC4)CC2)cc1	5%	25%	
Oc1cc2c(cc1OCCCN1CCN(c3ccccc3)CC1)CCC2	17%	0%	

From ChEMBL document CHEMBL1122329, “Synthesis and antianxiety activity of (omega-piperazinylalkoxy)indan derivatives” (J Med Chem, 1983)
